The text below walks through data of paper PMC5525105 (ACS Chemical Biology, 2017).

Where a chain is given by its changes, count along the chain named.

In one data set the target is T1, wild-type GBA (Homo sapiens, UniProt P04062).
T1 sequence (P04062 40-536): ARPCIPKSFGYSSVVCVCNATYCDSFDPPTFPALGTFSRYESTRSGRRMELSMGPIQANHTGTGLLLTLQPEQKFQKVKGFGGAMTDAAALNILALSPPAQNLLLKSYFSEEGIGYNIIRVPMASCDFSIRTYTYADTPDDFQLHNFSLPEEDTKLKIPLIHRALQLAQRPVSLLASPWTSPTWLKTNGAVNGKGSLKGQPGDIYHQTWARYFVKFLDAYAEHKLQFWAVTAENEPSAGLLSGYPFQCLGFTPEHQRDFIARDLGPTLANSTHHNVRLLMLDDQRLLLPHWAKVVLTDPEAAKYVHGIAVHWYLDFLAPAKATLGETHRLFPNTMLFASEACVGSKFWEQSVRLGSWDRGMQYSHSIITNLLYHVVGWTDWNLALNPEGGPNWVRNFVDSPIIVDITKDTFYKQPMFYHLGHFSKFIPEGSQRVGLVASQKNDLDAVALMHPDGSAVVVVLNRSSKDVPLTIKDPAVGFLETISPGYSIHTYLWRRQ
Briefly: In situ stabilization of GBA in wild-type fibroblasts. The settings on record: wild-type cells, 100 nM ABP 5 or 100 μM leupeptin, up to 12 days. Type of data set: cell-based. In a few lines:
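Confluent wild-type skin fibroblasts were cultured 0–12 days with 100 nM red β-epoxide probe, 100 μM leupeptin, or both, with medium refreshed […]. Lysates were made in pH 6.5 phosphate/Triton with protease inhibitors. Without in situ probe, 10 μg protein was labeled 1 h at 37 °C with 100 nM green probe at pH 5.2. Analysis was SDS-PAGE fluorescence, Coomassie staining and anti-GBA (8E4) western blot, then densitometry.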

Data set [1] has as its target T2, rGBA (Homo sapiens, UniProt P04062, R534H).
T2 sequence (P04062 40-536 R534H): T1 sequence (P04062 40-536) with R495H
Briefly: Thermal stability of rGBA by tryptophan fluorescence decay. Type of data set: binding.

The target of data set [2] is T2, rGBA. Briefly: Limited proteolysis of rGBA with trypsin. The note with it: for rGBA remaining intact after tryptic digestion: 90 min of incubation with trypsin.
A further data set concerns wild-type and N370S GBA. Briefly: In situ treatment of fibroblasts with IFG 1 or fluoro 3 for 12 days. Type of data set: cell-based, human. The settings on record: wild-type and homozygous N370S GBA fibroblasts.
Another data set relates to GBA. The note with it: neutral pH; cited from earlier work.
The test system of the next data set is GBA L444P mutant. The settings on record: mice, oral administration; cited from earlier work.
Data set [3] is described as follows: Thermal unfolding of free rGBA by circular dichroism. Type of data set: physicochemical. The note with it: circular dichroism 222 nm.
Data set [4] in a line: Time-dependent decay of rGBA activity at 37 °C. In kind it is physicochemical.
Data set [5] deals with T2, rGBA. Briefly: Tryptophan emission fluorescence spectra of rGBA. The note with it: λEX 295 nm, pH 7.4, free or in complex with inhibitor.

For `CC(=O)N[C@@H](CC(C)C)C(=O)N[C@@H](CC(C)C)C(=O)N[C@H](C=O)CCCNC(=N)N` [leupeptin], at wild-type GBA, the “stabilization of GBA” value is on record as “about 3 fold”.
Regarding `OC[C@H]1CNC[C@@H](O)[C@@H]1O` [IFG 1, isofagomine], the “increase of Tm of rGBA” value at rGBA [1] (pH 5.2, saturating inhibitor concentration) was “+5.6 °C”. Moreover, the “rGBA remaining intact after tryptic digestion” value on rGBA [2] turned out to be 50%. Moreover, the “concentration at which stabilizing effect became evident” value with wild-type and N370S GBA was “greater than 10 μM”. For the same molecule, the “concentration of maximal stabilizing effect” value in the data set with wild-type and N370S GBA (highest concentration tested) turned out to be 100 µM. Further, in the data set on GBA, the “increase in thermal stability of GBA” value is 8.7 °C. In addition, the “increase of GBA L444P mutant activity” value with GBA L444P mutant is given as “up to 5 fold”.

B1: rGBA: purified recombinant glucocerebrosidase (imiglucerase) from Genzyme (protein, UniProt P04062 40-536, looked up, variant R495H)
Lysosomal acid …: T1 sequence (P04062 40-536) with R495H
modifications: imiglucerase
In the case of B1, the “Tm of rGBA” value with rGBA [1] (pH 5.2, no inhibitor) turned out to be 55.2 °C. In addition, the results for the “apparent Tm” value in data set [3] (pH 5.2) and in [3] (pH 7.4) were 61 °C and 57 °C, respectively. Moreover, the “activity of rGBA over time” value in [4] (pH 5.2, 37 °C) is recorded as “preserved”. In data set [4] (pH 7.4, 37 °C, residual activity measured at pH 5.2), the “half-life of rGBA activity” value worked out at 30 min. Also, the “rGBA remaining intact after tryptic digestion” value with rGBA [2] is given as ~10%. Moreover, the “sensitivity of rGBA to tryptic digestion over 90 min” value with rGBA [2] (pH 5.2, trypsin/rGBA 1/10 (w/w)) is recorded as “shows resistance to tryptic digestion”. The “rGBA degraded by trypsin within 60 min” value in the data set with rGBA [2] (pH 7.4, trypsin/rGBA 1/10 (w/w)) is on record as “about 40%”. In addition, the “maximum emission of rGBA tryptophan fluorescence” value in the data set with rGBA [5] is reported as 336.5 nm.
